Source: paper PMC10634270 (ACS Omega, 2023)

Columns and labels:
[1] = Antioxidant ABTS decolorization assay; conditions: relative to ascorbic acid
Procedure, shortened: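 Antioxidant capacity is read as ABTS radical decolorization. It is expressed relative to ascorbic acid as ascorbic acid equivalents in mol mol–1. Values are given with standard deviation.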

HeLa wt cells = experiment: Cell viability MTT assay on HeLa wt cells; type: cell-based, human; conditions: for cytotoxicity against HeLa cells (in words): either human cell line
Hs27 fibroblasts = experiment: Cell viability MTT assay on Hs27 fibroblasts; type: cell-based, human; conditions: for cytotoxicity against Hs27 fibroblasts (in words): either human cell line
Procedure, shortened: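 In vitro viability screen on Hs27 human fibroblasts, the same cells that serve as hosts in the parasite proliferation assay. IC50 is reported with confidence intervals.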

[2] = Stability experiments in DMSO; type: physicochemical; conditions: up to 40 °C, over 24 h

Q: What does the source list for `Cc1cc(O)c2c(=O)cc(-c3ccc(N(C)C)cc3)oc2c1-c1c(C)cc(O)c2c(=O)cc(-c3ccc(N(C)C)cc3)oc12` [compound 11, rac-2,2′-Bis(4-(dimethylamino)phenyl)-5,5′-dihydroxy-7,7′-dimethyl-4H,4′H-[8,8′-bichromene]-4,4′-dione]?
A: ascorbic acid equivalent antioxidant capacity (AEAC) [1]: 0.037 equiv ascorbic acid [mol mol^–; IC50 (HeLa wt cells; Homo sapiens, HeLa, 48 h, read-out: IC50 (HeLa)): > 100 µM; IC50 (Hs27 fibroblasts; Homo sapiens, HS27, 24 h, read-out: IC50 (Hs27)): > 200 µM

Q: With `COc1cc(C)c(-c2c(C)cc(OC)c3c(=O)cc(-c4ccc(C(F)(F)F)cc4)oc23)c2oc(-c3ccc(C(F)(F)F)cc3)cc(=O)c12` [9ad, rac-5,5′-Dimethoxy-7,7′-dimethyl-2,2′-bis(4-(trifluoromethyl)phenyl)-4H,4′H-[8,8′-bichromene]-4,4′-dione] as the compound, how does the “cytotoxicity against HeLa cells (in words)” value (HeLa wt cells) read?
A: The value was “noncytotoxic”.

Q: And the “cytotoxicity against Hs27 fibroblasts (in words)” value (Hs27 fibroblasts)?
A: The value was “noncytotoxic”.

Q: For `COc1ccc(-c2cc(=O)c3c(OC)cc(C)c(-c4c(C)cc(OC)c5c(=O)cc(-c6ccc(OC)cc6)oc45)c3o2)cc1` [9aa, rac-5,5′-Dimethoxy-2,2′-bis(4-methoxyphenyl)-7,7′-dimethyl-4H,4′H-[8,8′-bichromene]-4,4′-dione], which “ascorbic acid equivalent antioxidant capacity (AEAC)” value [1] is on record?
A: Its value is 0.25 equiv ascorbic acid [mol mol^–1].

Q: For `COc1cc(OC)c2c(=O)cc(-c3ccc(C(F)(F)F)cc3)oc2c1-c1c(OC)cc(OC)c2c(=O)cc(-c3ccc(C(F)(F)F)cc3)oc12` [9bd, rac-5,5′,7,7′-Tetramethoxy-2,2′-bis(4-(trifluoromethyl)phenyl)-4H,4′H-[8,8′-bichromene]-4,4′-dione], which “cytotoxicity against HeLa cells (in words)” value (HeLa wt cells) is on record?
A: The value was “noncytotoxic”.

Q: And the “cytotoxicity against Hs27 fibroblasts (in words)” value (Hs27 fibroblasts)?
A: The value was “noncytotoxic”.

Q: For `COc1cc(OC)c2c(=O)cc(-c3ccc(C(F)(F)F)cc3)oc2c1` [8bd, 5,7-Dimethoxy-2-(4-(trifluoromethyl)phenyl)-4H-chromen-4-one], which “cytotoxicity against HeLa cells (in words)” value (HeLa wt cells) is on record?
A: Its value is “noncytotoxic”.

Q: What about the “cytotoxicity against Hs27 fibroblasts (in words)” value (Hs27 fibroblasts) of the same compound?
A: The value was “noncytotoxic”.

Q: With `COc1cc(C)c(-c2c(C)cc(OC)c3c(=O)cc(-c4ccc(N(C)C)cc4)oc23)c2oc(-c3ccc(N(C)C)cc3)cc(=O)c12` [9ac, rac-2,2′-Bis(4-(dimethylamino)phenyl)-5,5′-dimethoxy-7,7′-dimethyl-4H,4′H-[8,8′-bichromene]-4,4′-dione] as the compound, how does the “ascorbic acid equivalent antioxidant capacity (AEAC)” value [1] read?
A: Its value is 0.197 equiv ascorbic acid [mol mol^–.

Q: What about the “stability in DMSO” value [2] of the same compound?
A: The value was “stable”.

Q: Which “cytotoxicity against HeLa cells (in words)” value (HeLa wt cells) does the source give for `COc1cc(C)cc2oc(-c3ccc(C(F)(F)F)cc3)cc(=O)c12` [8ad, 5-Methoxy-7-methyl-2-(4-(trifluoromethyl)phenyl)-4H-chromen-4-one] here?
A: The value was “noncytotoxic”.

Q: And the “cytotoxicity against Hs27 fibroblasts (in words)” value (Hs27 fibroblasts)?
A: The value was “noncytotoxic”.
